# Active and inactive are the calls of the source. The calls are words filed in the database; no cut-off is given here.
# Legend:
# Enterococcus [1] = assay: Antibacterial activity against vancomycin-resistant Enterococcus at 0.5 times MIC after […] serial passages; assay type: functional
# In short: (§1)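 Multi-step resistance selection with serial sub-culture of bacteria at sub-inhibitory compound concentrations for 15 passages. MIC was redetermined after each passage to follow any increase over the starting value. Amikacin was run in parallel as reference.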
# [2] = Antifungal activity against fluconazole/itraconazole/voriconazole-resistant Candida albicans ATCC 90819; assay type: functional
# Klebsiella pneumoniae = assay: Antibacterial activity against Klebsiella pneumoniae ATCC 27736; assay type: functional
# Listeria monocytogenes [3] = assay: Antibacterial activity against Listeria monocytogenes ATCC 19115 at 0.5 times MIC after […] serial passages; assay type: functional; in short: as §1
# Bacillus subtilis = assay: Antibacterial activity against Bacillus subtilis 168; assay type: functional; conditions: subsp. subtilis str. 168
# [4] = Cytotoxicity against human BEAS2B cells assessed as reduction in cell survival; assay type: toxicity, cell-based; conditions: beas-2b
# Candida albicans [5] = assay: Antifungal activity against Candida albicans ATCC 1003; assay type: functional
# Candida albicans [6] = assay: Induction of intracellular ROS production in Candida albicans ATCC 10231 at 1 to 2 times MIC after 1 hr by DCFH-DA probe based fluorescence microscopic analysis; assay type: functional, cell-based
# In short: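 C. albicans ATCC 10231 was exposed for 1 h at 35 °C, with untreated cells as negative control and 1 mM H2O2 as positive control. Cells were then stained with DCFH-DA (20 μg/mL), and intracellular ROS was read by fluorescence microscopy.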
# Pseudomonas aeruginosa [7] = assay: Antibacterial activity against Pseudomonas aeruginosa ATCC 27853; assay type: functional
# Enterobacter cloacae = assay: Antibacterial activity against Enterobacter cloacae ATCC 13047; assay type: functional; conditions: subsp. cloacae ATCC 13047
# [8] = Antifungal activity against fluconazole/itraconazole/voriconazole-resistant Candida albicans ATCC 1237; assay type: functional
# [9] = tested on: Mycolicibacterium smegmatis; assay: Antimycobacterial activity against Mycobacterium smegmatis MC2 155; assay type: functional; conditions: str. MC2 155
# In short: (§2)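 Values were set in μM and converted to μg/mL for presentation. Amikacin, ampicillin and ofloxacin served as positive controls.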
# [10] = Antifungal activity against fluconazole/itraconazole/voriconazole-susceptible Candida albicans ATCC 2310; assay type: functional
# Listeria monocytogenes [11] = assay: Antibacterial activity against Listeria monocytogenes ATCC 19115; assay type: functional
# Escherichia coli = assay: Antibacterial activity against Escherichia coli MC1061; assay type: functional; in short: as §2
# [12] = Cytotoxicity against human A549 cells assessed as reduction in cell survival; assay type: toxicity, cell-based
# [13] = Antibacterial activity against Salmonella enterica ATCC 14028; assay type: functional
# [14] = Antifungal activity against fluconazole/itraconazole/voriconazole-susceptible Candida albicans ATCC 2876; assay type: functional
# [15] = Antifungal activity against fluconazole/itraconazole/voriconazole-resistant Candida albicans ATCC 64124; assay type: functional
# Acinetobacter baumannii = assay: Antibacterial activity against Acinetobacter baumannii ATCC 19606; assay type: functional
# [16] = Antifungal activity against fluconazole/itraconazole/voriconazole-resistant Candida albicans ATCC 10231; assay type: functional
# Enterococcus [17] = assay: Antibacterial activity against vancomycin-resistant Enterococcus; assay type: functional; in short: as §2
# Staphylococcus aureus [18] = assay: Antibacterial activity against methicillin-resistant Staphylococcus aureus; assay type: functional; in short: as §2
# Listeria monocytogenes [19] = assay: Ratio of MIC for Listeria monocytogenes ATCC 19115 after and before 15 serial passages at 0.5 times MIC; assay type: functional; in short: as §1
# Enterococcus [20] = assay: Ratio of MIC for vancomycin-resistant Enterococcus after and before 15 serial passages at 0.5 times MIC; assay type: functional; in short: as §1
# Staphylococcus aureus [21] = assay: Ratio of MIC for methicillin-resistant Staphylococcus aureus after and before 15 serial passages at 0.5 times MIC; assay type: functional; in short: as §1
# Pseudomonas aeruginosa [22] = assay: Ratio of MIC for Pseudomonas aeruginosa ATCC 27853 after and before 15 serial passages at 0.5 times MIC; assay type: functional; in short: as §1
# Candida albicans [23] = assay: Ratio of MIC for Candida albicans ATCC 10231 after and before 13 serial passages at 0.5 times MIC; assay type: functional
Compound,MIC [2],MIC (Klebsiella pneumoniae),MIC (Bacillus subtilis),IC50 [4],MIC (Candida albicans [5]),MIC (Pseudomonas aeruginosa [7]),MIC (Enterobacter cloacae),MIC [8],MIC [9],MIC [10],MIC (Listeria monocytogenes [11]),MIC (Escherichia coli),IC50 [12],MIC [13],MIC [14],MIC [15],MIC (Acinetobacter baumannii),MIC [16],MIC (Enterococcus [17]),MIC (Staphylococcus aureus [18]),also measured
Cl.N=C(N)N/N=C/c1ccc(-c2ccc(/C=N/Nc3ccccc3Cl)cc2)cc1,4.6 µM,> 500 µM,> 500 µM,2.3 µg/mL,4.6 µM,> 500 µM,> 500 µM,9.2 µM,3.9 µM,4.6 µM,1 to 2 µM,> 500 µM,2.8 µg/mL,> 500 µM,4.6 µM,9.2 µM,> 500 µM,4.6 µM,,,Activity (Enterococcus [1]): Active; Activity (Listeria monocytogenes [3]): Active; Activity (Candida albicans [6]): Active
Cl.N=C(N)N/N=C/c1ccc(-c2ccc(/C=N/Nc3ccc(Cl)cc3)cc2)cc1,18.3 µM,> 500 µM,> 500 µM,6 µg/mL,9.1 µM,> 500 µM,> 500 µM,36.5 µM,3.9 µM,9.1 µM,3.9 µM,> 500 µM,4.9 µg/mL,> 500 µM,18.3 µM,36.5 µM,> 500 µM,18.3 µM,3.9 µM,7.8 µM,
Cl.Cl.N=C(N)N/N=C/c1ccc(-c2ccc(/C=N/NC(=N)N)cc2)cc1,> 79.2 µM,> 500 µM,> 500 µM,3 µg/mL,19.7 µM,> 500 µM,> 500 µM,39.5 µM,> 500 µM,> 79.2 µM,1 µM,> 500 µM,6.6 µg/mL,> 500 µM,19.7 µM,> 79.2 µM,> 500 µM,39.5 µM,2 µM,3.9 µM,
C/C(=N\NC(=N)N)c1ccc(CCc2ccc(/C(C)=N/NC(=N)N)cc2)cc1.Cl.Cl,17.3 µM,> 500 µM,> 500 µM,1.8 µg/mL,34.6 µM,> 500 µM,> 500 µM,34.6 µM,1 µM,69.3 µM,1 µM,> 500 µM,2.9 µg/mL,> 500 µM,8.6 µM,> 69.3 µM,> 500 µM,17.3 µM,1 µM,1 to 2 µM,fold change (FC) (Listeria monocytogenes [19]): 8; fold change (FC) (Enterococcus [20]): 16; fold change (FC) (Staphylococcus aureus [21]): 4 - 16
C/C(=N\NC(=N)N)c1ccc(Oc2ccc(/C(C)=N/NC(=N)N)cc2)cc1.Cl.Cl,17.8 µM,62.5 µM,125 µM,2.9 µg/mL,17.8 µM,62.5 µM,250 µM,17.8 µM,125 to 250 µM,17.8 µM,62.5 µM,125 µM,3.9 µg/mL,125 µM,8.9 µM,17.8 µM,62.5 µM,17.8 µM,3.9 µM,125 µM,
Cl.Cl.N=C(N)N/N=C/c1ccc(-c2cccc(/C=N/NC(=N)N)c2)cc1,9.9 µM,> 500 µM,> 500 µM,5.7 µg/mL,9.9 µM,> 500 µM,> 500 µM,9.9 µM,1 µM,9.9 µM,1 µM,> 500 µM,13.9 µg/mL,> 500 µM,9.9 µM,9.9 µM,> 500 µM,9.9 µM,3.9 µM,3.9 µM,
C/C(=N\NC(=N)N)c1ccc2c(c1)Cc1cc(/C(C)=N/NC(=N)N)ccc1-2.Cl.Cl,4.6 µM,31.3 to 62.5 µM,7.8 µM,1.8 µg/mL,2.3 µM,1 to 2 µM,500 µM,4.6 µM,,2.3 µM,< 0.5 µM,500 µM,2.5 µg/mL,3.9 µM,2.3 µM,2.3 µM,500 µM,2.3 to 4.6 µM,,1 to 2 µM,fold change (FC) (Listeria monocytogenes [19]): 1; Activity (Candida albicans [6]): Active; fold change (FC) (Pseudomonas aeruginosa [22]): 1; fold change (FC) (Enterococcus [20]): 1; fold change (FC) (Candida albicans [23]): 2; fold change (FC) (Staphylococcus aureus [21]): 1
Cl.N#Cc1ccc(N/N=C/c2ccc(-c3ccc(/C=N/NC(=N)N)cc3)cc2)cc1,37.3 µM,15.6 to 31.3 µM,31.3 µM,1.9 µg/mL,18.7 µM,31.3 to 62.5 µM,500 µM,37.3 µM,15.6 to 31.3 µM,37.3 µM,7.8 µM,62.5 to 125 µM,4.2 µg/mL,15.6 µM,37.3 µM,74.9 µM,15.6 to 31.3 µM,37.3 µM,2 to 3.9 µM,15.6 µM,
